Reference: article PMC7216793 (Molecular pharmaceutics, 2020)

Legend:
ASM = conditions: cited from earlier work
[1] = earlier work, no reference given; cited from earlier work
[2] = spectrophotometric pH transition; format: physicochemical; conditions: absorbance difference at 252 and 292 nm vs pH
Summary of the method: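 Closed or open form at 50 μM (1% DMSO), in buffers adjusted to 0.1 M ionic strength with KCl: 50 mM phosphoric acid pH 1–2, 50 mM acetate pH 3–5, 50 mM phosphate pH 6–8, 12.5 mM borate pH 9. After 24 h at rt, spectra were read 230–400 nm, DMSO blank subtracted (two experiments, duplicate). Summed absorbance differences at 252/292 nm vs pH were fitted by nonlinear regression.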

[3] = tested on: asthmatic mice (ovalbumin sensitized and challenged model); conditions: cited from earlier work
[4] = kinetics of ring opening and closing by 1H-NMR; format: physicochemical; conditions: 0.1 N DCl in 50:50 D2O:d6-DMSO
[5] = 28 day dosing of 100 mg/kg; cited from earlier work
[6] = tested on: airway resistance induced with methacholine; conditions: airway resistance induced with 25 mg/ml methacholine; cited from earlier work
[7] = acid titration of basic MIDD0301 solution with 1 N HCl; format: physicochemical; conditions: 50 μM in 0.1 N NaOH, water with 30 % DMSO; nonlinear regression
[8] = oral dosages of 1000 mg/kg; cited from earlier work
[9] = mass spectrometry analysis of pH dependent ratio of closed and open MIDD0301; format: physicochemical
Summary of the method: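 Closed form at 50 μM in water was brought to pH 1 with 0.1 M HCl. It was then stepped up to pH 9 with 10% ammonium hydroxide, taking an aliquot at each pH. Aliquots stood 24 h at rt, then final pH was measured. Each was infused directly into the MS without LC or added solvent. Closed:open ratio came from peak heights at 414 and 432 m/z.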

[10] = logD oct/wat at different pH; format: physicochemical; conditions: 1-octanol/buffered water, 24 h
Summary of the method: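 Shake-flask partition of the closed form. 200 μL of 2.5 mM in 1-octanol was added to 300 μL water-saturated octanol and 500 μL octanol-saturated buffer (pH 1–9). Vials were shaken overnight and left 1 h to separate. Aliquots of each layer were diluted in octanol or buffer and read at 270 nm (isosbestic). Concentrations came from per-phase calibration curves. Run in triplicate.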

[11] = pharmacokinetic study in mice: blood, lung and brain concentrations by LC-MS/MS; format: in vivo, Swiss Webster mice
Summary of the method: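 Six-week-old female Swiss Webster mice (SPF) received closed or open form by intragastric gavage at 25 mg/kg in various vehicles (n = 4). At 60 min, heparinised blood was drawn by cardiac puncture and non-perfused brain and lungs were harvested. Samples were extracted in methanol with internal standard. Both forms were quantified by LC-MS/MS (C18; methanol/water, 0.1% formic acid; positive mode).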

[12] = shake flask solubility at different pH, UV at 270 nm; format: physicochemical; conditions: 24 h shake flask
Summary of the method: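 2 mg closed form in 200 μL buffered water was shaken 24 h in a closed vial. It was centrifuged 5 min at 16000 × g and supernatant pH was measured. Three 10 μL aliquots were diluted into 50:50 methanol/25 mM phosphate pH 10 and read at 270 nm. Concentration came from a calibration curve in the same diluent. Three independent measurements per pH.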

[13] = kinetics of ring opening and closing by UV absorbance at 246 nm; format: physicochemical; conditions: UV 246 nm, aqueous 0.1 N HCl
Summary of the method: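 Four replicate wells, each with 5 μL of 1 mM closed form plus 75 μL aqueous acid (0.1 N HCl; final 62.5 μM). A246 read every 30 s for 260 min, with a DMSO-containing buffer blank subtracted. Averaged absorbance-time curves (n = 4) were fitted by first-order kinetics to give k and half-life.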

[14] = mice, 25 mg/kg oral, 60 min, Entry 1: 2.5 % PEG400, 98 % HPMC (2 % in water), pH 6.1
[15] = mice, 25 mg/kg oral, 60 min, Entry 2: 40 % propylene glycol, 60 % HPMC (2 % in water), pH 5.9
[16] = mice, 25 mg/kg oral, 60 min, Entry 4: 2.5 % PEG400, 98 % HPMC (2 % in PBS, pH 7.4)
[17] = mice, 25 mg/kg oral, 60 min, Entry 4: 2.5 % PEG400, 98 % HPMC (2 % in PBS, pH 7.4), listed as Closed MIDD0301, 25 mg/kg
[18] = mice, 25 mg/kg oral, 60 min, Entry 4: 2.5 % PEG400, 98 % HPMC (2 % in PBS, pH 7.4), listed as closed MIDD0301, 25 mg/kg
[19] = mice, 25 mg/kg oral, 60 min, Entry 5: pretreatment with omeprazole (30 mg/kg), 2.5 % PEG400, 98 % HPMC (2 % in PBS)

CC(C)c1cccc(C(C)C)c1O [propofol]
effect on airway smooth muscle (ASM): relaxed ASM

C[C@H]1N=C(c2ccccc2F)c2cc(Br)ccc2-n2cnc(C(=O)O)c21 [MIDD0301]
oral dosage required to achieve pharmacological effects [1]: 50 mg/kg | pH of the spectrophotometric transition [2]: 4.34 | IL-17A, IL-4 and TNFα in the lungs ([3]; asthmatic mice): reduction | airway hyperresponsiveness to methacholine challenge ([3]; oral 100 mg/kg): reduced airway hyperresponsiveness | eosinophil, CD4+ T cell and macrophage numbers in the lungs ([3]; oral 100 mg/kg): reduced | kacid, conversion of closed to open MIDD0301 ([4]; 2.4 mM, pseudo first order): 0.050 min⁻¹ | half-life of ring opening [4]: 13.7 min | humoral immune response to T-dependent antigen dinitrophenyl-keyhole limpet haemocyanin [5]: no change | signs of toxicity [5]: no signs of toxicity | nebulized dose sufficient to overcome airway resistance [6]: 0.8 mg/kg | pH of inflection, acid titration [7]: 4.69 | CNS effects in sensorimotor studies [8]: no CNS effects | closed MIDD0301 remaining by MS ([9]; 0.1 N HCl, after 24 h): 10% | open MIDD0301 share by MS ([9]; pH 6, after 24 h): 17% | open MIDD0301 share by MS ([9]; pH 7 and higher, 24 h): 2% | calculated equilibrium pH (equal peak heights of closed and open form) ([9]; water, 24 h, MS 414 vs 432 m/z): 4.3 | pH range in which the equilibrium between open and closed form was observed ([9]; water, MS): 4–5 | pH range of highest concentration in 1-octanol [10]: 2–5 | percentage of open MIDD0301 in comparison to closed MIDD0301 ([11]; all biological samples, all formulations): ≤ 4% | Concentration of closed MIDD0301, Brain [11, 14]: 87 ± 27 nM | Concentration of open MIDD0301, Blood [11, 14]: 9 ± 3 nM | Concentration of open MIDD0301, Brain [11, 14]: 3 ± 1 nM | Concentration of open MIDD0301, Lung [11, 14]: 5 ± 2 nM | open MIDD0301, % of closed MIDD0301, Blood [11, 14]: 3% | open MIDD0301, % of closed MIDD0301, Brain [11, 14]: 2% | open MIDD0301, % of closed MIDD0301, Lung [11, 14]: 2% | concentration of open MIDD0301 as % of closed MIDD0301, all samples ([11]; mice, 25 mg/kg oral, 60 min, Entry 1, blood, lung, brain): 2–3% | Concentration of closed MIDD0301, Brain [11, 15]: 104 ± 42 nM | Concentration of open MIDD0301, Blood [11, 15]: 6 ± 2 nM | Concentration of open MIDD0301, Brain [11, 15]: 3 ± 1 nM | Concentration of open MIDD0301, Lung [11, 15]: 9 ± 2 nM | open MIDD0301, % of closed MIDD0301, Blood [11, 15]: 3% | open MIDD0301, % of closed MIDD0301, Brain [11, 15]: 3% | open MIDD0301, % of closed MIDD0301, Lung [11, 15]: 2% | Concentration of closed MIDD0301, Brain [11, 16]: 130 ± 24 nM | Concentration of open MIDD0301, Blood [11, 16]: 18 ± 14 nM | Concentration of open MIDD0301, Brain [11, 16]: 4 ± 3 nM | Concentration of open MIDD0301, Lung [11, 16]: 28 ± 19 nM | open MIDD0301, % of closed MIDD0301, Blood [11, 16]: 4% | open MIDD0301, % of closed MIDD0301, Brain [11, 16]: 3% | open MIDD0301, % of closed MIDD0301, Lung [11, 16]: 2% | Concentration of closed MIDD0301, Blood [11, 17]: 413 ± 116 nM | Concentration of closed MIDD0301, Lung [11, 17]: 1745 ± 1121 nM | Concentration of closed MIDD0301, Blood [11, 18]: 413 nM | Concentration of closed MIDD0301, Lung [11, 18]: 2046 nM | Concentration of closed MIDD0301, Blood [11, 19]: 516 ± 180 nM | Concentration of closed MIDD0301, Brain [11, 19]: 159 ± 33 nM | Concentration of closed MIDD0301, Lung [11, 19]: 2046 ± 1155 nM | Concentration of open MIDD0301, Blood [11, 19]: 20 ± 8 nM | Concentration of open MIDD0301, Brain [11, 19]: 4 ± 2 nM | Concentration of open MIDD0301, Lung [11, 19]: 32 ± 21 nM | open MIDD0301, % of closed MIDD0301, Blood [11, 19]: 4% | open MIDD0301, % of closed MIDD0301, Brain [11, 19]: 3% | open MIDD0301, % of closed MIDD0301, Lung [11, 19]: 2% | MIDD0301 in non-perfused brain as % of lung concentration ([11]; mice, oral, under these specific conditions (Conclusions)): less than 10% | aqueous solubility ([12]; neutral pH): > 3 g/L | aqueous solubility ([12]; pH 3.9): < 0.1 g/L | kacid, conversion of closed to open MIDD0301 ([13]; 62.5 μM): 0.142 min⁻¹ | half-life in 0.1 N HCl [13]: 4.8 min
